Data published in ChEMBL document CHEMBL1124421, “A dihydropyridine carrier system for sustained delivery of 2',3'-dideoxynucleosides to the brain” (J Med Chem, 1989).

What was measured:
Mus musculus [1] = species on record: Mus musculus; experiment: Distribution of compound in mice liver was measured after 24 hr; b=Undetected; assay type: ADME, organism-based; details: in vivo
Summary of the method: (§1)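 Female BDF/1 mice dosed by tail-vein injection at 25 mg/kg in 5% Tween 80 containing 5% ethanol; killed 1, 2, 3, 6 and 24 h later. Liver homogenized in 50% methanol and pyridinium salt quantified by C-18 reverse-phase HPLC (linear gradient 50–70% acetonitrile). Three mice per time point; values in µg/g wet tissue.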

Mus musculus [2] = species on record: Mus musculus; experiment: Distribution of compound in mice brain was measured after 24 hr r; details: in vivo
Mus musculus [3] = species on record: Mus musculus; experiment: Distribution of compound in mice brain was measured after 6 hr; details: in vivo
Mus musculus [4] = species on record: Mus musculus; experiment: Distribution of compound in mice brain was measured after 3 hr; details: in vivo
Mus musculus [5] = species on record: Mus musculus; experiment: Distribution of compound in mice brain was measured after 1 hr; details: in vivo
Mus musculus [6] = species on record: Mus musculus; experiment: Distribution of compound in mice liver was measured after 1 hr; assay type: ADME, organism-based; details: in vivo; summary of the method: as §1
Mus musculus [7] = species on record: Mus musculus; experiment: Distribution of compound in mice brain was measured after 2 hr; details: in vivo
Mus musculus [8] = species on record: Mus musculus; experiment: Distribution of compound in mice liver was measured after 3 hr; assay type: ADME, organism-based; details: in vivo; summary of the method: as §1
Mus musculus [9] = species on record: Mus musculus; experiment: Distribution of compound in mice liver was measured after 2 hr; assay type: ADME, organism-based; details: in vivo; summary of the method: as §1
Mus musculus [10] = species on record: Mus musculus; experiment: Distribution of compound in mice liver was measured after 6 hr; assay type: ADME, organism-based; details: in vivo; summary of the method: as §1
[11] = Half-life of compound in presence of mouse brain homogenate; assay type: ADME
Summary of the method: (§2)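 Dihydropyridine ester at 5 × 10^-5 M kept at 37 °C in a UV cuvette. Media were human plasma diluted 1:1 with 50 mM phosphate buffer pH 7.4, mouse liver homogenate (20 mg/mL) or mouse brain homogenate (40 mg/mL) in the same buffer. Loss of the 360 nm dihydronicotinate absorbance was followed. Rate constant came from the slope of log disappearance.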

Homo sapiens = species on record: Homo sapiens; experiment: In vitro oxidation of compound to its pyridinium salt (3) in presence of human plasma; assay type: ADME; summary of the method: as §2
[12] = In vitro oxidation of compound to its pyridinium salt (3) in presence of hydrogen peroxide; assay type: ADME
[13] = Half-life of compound in presence of mouse liver homogenate; assay type: ADME; summary of the method: as §2
Mus musculus [14] = species on record: Mus musculus; experiment: In vitro oxidation of compound to its pyridinium salt (3) in presence of mouse liver homogenate; assay type: ADME; summary of the method: as §2
[15] = Half-life of compound in presence of hydrogen peroxide; assay type: ADME
Mus musculus [16] = species on record: Mus musculus; experiment: In vitro oxidation of compound to its pyridinium salt (3) in presence of mouse brain homogenate; assay type: ADME; summary of the method: as §2
[17] = Half-life of compound in presence of human plasma; assay type: ADME; summary of the method: as §2

Concentration (Mus musculus [1]) | Concentration (Mus musculus [2]) | Concentration (Mus musculus [3]) | Concentration (Mus musculus [4]) | Concentration (Mus musculus [5]) | Concentration (Mus musculus [6]) | Concentration (Mus musculus [7]) | Concentration (Mus musculus [8]) | Concentration (Mus musculus [9]) | Concentration (Mus musculus [10]) | half-life [11] [h] | K (Homo sapiens) [s⁻¹] | K [12] [s⁻¹] | half-life [13] [h] | K (Mus musculus [14]) [s⁻¹] | half-life [15] [h] | K (Mus musculus [16]) [s⁻¹] | half-life [17] [h] | SMILES
Undetected | 3 ug (g of wet tissue)-1 | 5.1 ug (g of wet tissue)-1 | 5.3 ug (g of wet tissue)-1 | 4.7 ug (g of wet tissue)-1 | 3.3 ug (g of wet tissue)-1 | 4.9 ug (g of wet tissue)-1 | 2 ug (g of wet tissue)-1 | 2.5 ug (g of wet tissue)-1 | 1.3 ug (g of wet tissue)-1 |  |  |  |  |  |  |  |  | Cc1cn(C2C=CC(COC(=O)c3ccc[n+](C)c3)O2)c(=O)[nH]c1=O.[I-] (stereo not drawn)
 |  |  |  |  |  |  |  |  |  | 2.17 | 0.0000354 | 0.00055 | 2.08 | 0.000092 | 0.35 | 0.0000885 | 5.42 | Cc1cn(C2C=CC(COC(=O)C3=CN(C)C=CC3)O2)c(=O)[nH]c1=O (stereo not drawn)
 | 1.2 ug (g of wet tissue)-1 | 2.3 ug (g of wet tissue)-1 | 2.6 ug (g of wet tissue)-1 | 2.7 ug (g of wet tissue)-1 |  | 2.5 ug (g of wet tissue)-1 |  |  |  |  |  |  |  |  |  |  |  | Cc1cn([C@H]2C=C[C@@H](CO)O2)c(=O)[nH]c1=O [STAVUDINE]

SMILES | Concentration (Mus musculus [1]) | Concentration (Mus musculus [2]) | Concentration (Mus musculus [3]) | Concentration (Mus musculus [4]) | Concentration (Mus musculus [5]) | Concentration (Mus musculus [6]) | Concentration (Mus musculus [7]) | Concentration (Mus musculus [8]) | Concentration (Mus musculus [9]) | Concentration (Mus musculus [10]) | half-life [11] [h] | K (Homo sapiens) [s⁻¹] | K [12] [s⁻¹] | half-life [13] [h] | K (Mus musculus [14]) [s⁻¹] | half-life [15] [h] | K (Mus musculus [16]) [s⁻¹] | half-life [17] [h]
C[n+]1cccc(C(=O)[O-])c1 [TRIGONELLINE] |  | 0.9 ug (g of wet tissue)-1 | 1.9 ug (g of wet tissue)-1 | 2.4 ug (g of wet tissue)-1 | 2.2 ug (g of wet tissue)-1 |  | 2.1 ug (g of wet tissue)-1 |  |  |  |  |  |  |  |  |  |  | 
